Source: PubChem BioAssay (The Scripps Research Institute Molecular Screening Center)
Most compounds without a hit are left out; they make up all but 1.4% or so of the library.
SIAE inh: human SIAE inhibition, primary screen; 0.69% of 370,000 active; Q9HAT2; AID 1053197; inhibition, % at 9.66 µM; SIAE FP-Rh probe binding, fluorescence polarization;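 active = inhibition above a cutoff: mean of compounds within the control limits plus 3 SD of those, cut at about 17% in these data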
Target sequence (Q9HAT2 whole entry, looked up): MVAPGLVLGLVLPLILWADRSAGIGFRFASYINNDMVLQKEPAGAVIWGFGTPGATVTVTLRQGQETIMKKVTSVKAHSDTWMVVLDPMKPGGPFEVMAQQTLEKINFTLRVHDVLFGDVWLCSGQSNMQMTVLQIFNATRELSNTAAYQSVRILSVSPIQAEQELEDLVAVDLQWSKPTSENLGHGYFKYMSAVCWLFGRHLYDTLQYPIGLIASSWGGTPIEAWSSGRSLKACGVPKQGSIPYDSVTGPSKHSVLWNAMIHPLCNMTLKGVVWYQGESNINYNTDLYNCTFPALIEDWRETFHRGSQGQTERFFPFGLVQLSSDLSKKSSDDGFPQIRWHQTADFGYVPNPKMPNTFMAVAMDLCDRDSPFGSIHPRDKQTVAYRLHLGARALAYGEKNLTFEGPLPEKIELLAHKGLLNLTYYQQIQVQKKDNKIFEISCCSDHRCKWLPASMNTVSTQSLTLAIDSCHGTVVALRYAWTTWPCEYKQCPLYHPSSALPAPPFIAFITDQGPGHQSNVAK
RBBP9 inh: blocks human serine hydrolase RBBP9. recombinant RBBP9, FP-Rh probe fluorescence polarization. inhibition, % at 7.94 µM. 0.2% of 220,000 active. O75884;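 active = inhibition above the campaign mean of all tested compounds plus 3 SD, cut at about 14% in these data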
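Test system – recombinant human RBBP9 · Input – RBBP9 2.5 µM in dispensing solution, pre-mixing · Medium – Tris buffer pH 8.0, NaCl, Pluronic · Schedule – preincubation 30 min plus labeling 45 min at 25 °C · Measured by – fluorescence polarization · Measure – % inhibition · Controls – DMSO and no-protein wells · Replicates – one well per compound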
HTRA1 inhibitor: HTRA1 (human) protease inhibition. 0.5% of 340,000 active. inhibition, % at 5.96 µM. recombinant HTRA1, FP-rhodamine activity-based probe, fluorescence polarization. AID 504803. Q92743; in the data active = inhibition above about 36%
ABHD4 inh: inhibits mouse alpha/beta hydrolase domain 4 | AID 720543 | purified mABHD4, FP-Rh probe fluorescence polarization | inhibition, % at 8.92 µM | 0.54% of 370,000 active;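 active = inhibition exceeding the mean over every tested compound plus 3 SD, cut at about 30% in these data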
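Test system: mouse ABHD4 enzyme, wild type. Reagent: FP-Rh fluorescent activity-based probe, added after compound pre-incubation. Timing: pre-incubation 45 min, probe exposure 60 min, at 25 °C. Technique: FP readout, ex 525 nm / em 598 nm. Benchmarks: high control S159A mutant with DMSO, low control median of compound wells.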
SIAE inh conf: confirmation of human SIAE inhibitors; shares compounds with SIAE inh; inhibition, % at 9.66 µM; AID 1117263; SIAE FP-Rh activity-based probe, fluorescence polarization; 13% of 2,300 active;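 active = mean inhibition of the replicates above the hit cutoff set in the primary screen, cut at about 17% in these data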;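 note: inhibitors lower polarization as more probe stays unbound to SIAE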
Large screens that a line does not name were inactive (follow-up assays come after a bar, where shown).

c1ccc(-c2cccc(CNc3nc(-c4ccccn4)nnc3-c3ccccc3)c2)cc1	none (no result: RBBP9 inh, HTRA1 inhibitor)
O=C(NCCc1csc(-c2cccnc2)n1)c1ccc(Br)o1	SIAE inh 18 | SIAE inh conf inactive
O=C(NCCCN1CCOCC1)c1ccc(S(=O)(=O)Nc2ccccc2F)cc1	SIAE inh 17 (no result: RBBP9 inh) | SIAE inh conf inactive
N#CC(C#N)=Cc1cc2ccccc2nc1N1CCOCC1	none
C[C@]12CCC(=O)C=C1C=C[C@@H]1[C@@H]2CC[C@@]2(C)[C@H]1CC[C@@]21CCC(=O)O1	SIAE inh 19 (no result: RBBP9 inh) | SIAE inh conf inactive
CC(=O)Nc1cc(-c2ccccc2N(C)C)cn2c(-c3cccc(C(F)(F)F)c3)cnc12	SIAE inh 18 (no result: RBBP9 inh, HTRA1 inhibitor) | SIAE inh conf inactive
Oc1ccc2ccc(Cl)cc2c1	none (no result: RBBP9 inh)
CCOC(=O)c1c[nH]n(-c2ccc(C)cc2)c1=O	SIAE inh 18 | SIAE inh conf inactive
COc1ccc(/C=C/S(=O)(=O)NCC(C)C)c(CNC(=O)OC(C)(C)C)c1	none (no result: RBBP9 inh, HTRA1 inhibitor)
COC(=O)[C@]12C[C@H](CC(=O)NCCCCc3ccccc3)C(=O)N(Cc3ccccc3)C1=C[C@H](C(C)C)O[C@@H]2C1CC1	none (no result: RBBP9 inh, HTRA1 inhibitor)
O=C1CC(c2ccco2)=Nc2ccccc2N1	none
COc1ccc(Nc2ncnc3sc(-c4ccccc4)cc23)cc1OC	SIAE inh 23 | SIAE inh conf inactive
NS(=O)(=O)c1ccc(CCNC(=O)C2CCCN2C(=O)c2cccs2)cc1 (configuration not stated)	none (no result: RBBP9 inh)
O=C(NC1CCCCC1)c1sc(=S)n2c1[nH]c(=O)c1ccccc12	none
CN(/N=C/c1ccc(O)cc1O)c1nc(-c2ccccc2)cc(-c2ccccc2)n1	SIAE inh 20 | SIAE inh conf inactive
CCCCCCCCN1C(=O)[C@@H](CC(=O)NCC2CCCCC2)C[C@@]2(C(=O)OC)C1=C[C@H](COCc1ccccc1)O[C@@H]2C	none (no result: RBBP9 inh, HTRA1 inhibitor)
O=C(NC1CCC1)c1ccc(C#Cc2cccc(F)c2)nc1	none (no result: RBBP9 inh, HTRA1 inhibitor)
O=C(CSc1nnc(-c2ccco2)o1)NC1CCCCCC1	SIAE inh 18 | SIAE inh conf inactive
CCn1ncc([C@@H]2C[C@H]3CN(Cc4cccc(Cl)c4)C(=O)[C@]34CCCN24)c1C	none (no result: HTRA1 inhibitor)
CC(=O)N1CCN(c2ccc(NCc3ccccc3)cc2)CC1	SIAE inh 28 | SIAE inh conf inactive
Cc1cc(C)nc(N2CCCC(C(=O)NC(C)C)C2)n1 (configuration not stated)	SIAE inh 18 | SIAE inh conf inactive
CC(C)(C)c1ccc(OCCNCc2ccccc2)cc1	none (no result: RBBP9 inh)
COc1ccccc1C(=O)N/C(=C\c1cn(C)c2ccccc12)C(=O)N1CCOCC1	SIAE inh 21.2 (no result: RBBP9 inh) | SIAE inh conf inactive
S=c1[nH]ncn1/N=C/c1ccccn1	SIAE inh 17 | SIAE inh conf inactive
O=S(=O)(Nc1ccc(C(O)(C(F)(F)F)C(F)(F)F)cc1)c1cccc2ccccc12	none (no result: RBBP9 inh, HTRA1 inhibitor)
Nc1ccc2nc(-c3cccc(-c4nc5ccc(N)cc5[nH]4)c3)[nH]c2c1	SIAE inh 26 (no result: RBBP9 inh) | SIAE inh conf 37
Cc1cc(/C([O-])=C(/C(=S)Nc2ccc(F)cc2)[n+]2ccccc2)c(C)n1Cc1ccccc1Cl	SIAE inh 22 | SIAE inh conf inactive
COC(=O)C1=C(C)NC2=C(C(=O)c3ccccc32)C1c1cccc(OC)c1 (configuration not stated)	none
CCc1nnc(NC(=O)CCn2cnc3ccccc3c2=O)s1	SIAE inh 22 (no result: HTRA1 inhibitor) | SIAE inh conf inactive
CCCCN1CNC(=S)N(c2ccc(C(=O)OCC)cc2)C1	SIAE inh 18 | SIAE inh conf inactive
COc1ccccc1CCNC(=O)c1c(N)[nH]c(C(=O)c2ccccc2)c1-c1ccc(Br)cc1	SIAE inh 18 (no result: RBBP9 inh, HTRA1 inhibitor) | SIAE inh conf inactive
COc1ccc(N2CCN(C(=O)CN3CCN(c4nc(-c5ccc(F)cc5)cs4)CC3)CC2)cc1	SIAE inh 28.1 | SIAE inh conf inactive
Cc1ccc(C(=O)O)cc1NC(=O)Nc1cccc2ccccc12	none (no result: RBBP9 inh)
CCOC(=O)c1c[nH]n(-c2ccccc2)c1=O	none
CSc1ccc(/C=C/C(=O)c2ccc(NC(=O)Cc3ccccc3)cc2)cc1	SIAE inh 31 | SIAE inh conf 45
CCCCn1c(N)c(N(CC(C)C)C(=O)C2CCN(S(=O)(=O)c3ccccc3)CC2)c(=O)[nH]c1=O	none (no result: RBBP9 inh)
